Assay results: ChEMBL document CHEMBL1124186, “Synthesis and evaluation of tylosin-related macrolides modified at the aldehyde function: a new series of orally effective antibiotics” (1988)
In brackets after ≈: the same amount, converted by molar mass.

Experiments:
Mus musculus [1] = test: Peripheral plasma levels in mice after oral administration of 50 mg/kg dose for 4 hr; assay type: functional, organism-based; set-up: dose 50 mg/kg
In short: (§1)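 Mice were given the compound orally and sampled for peripheral plasma at each time point. Plasma was assayed microbiologically against Micrococcus luteus seeded in Antibiotic Medium 1. Inhibition zone sizes were read, and concentrations were calculated from each compound's own standard curve. Each value is the mean of five mice per time point.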

[2] = system: Staphylococcus epidermidis; test: In vitro antimicrobial activity against aerobic bacteria Streptococcus epi 270; assay type: functional
Streptococcus [3] = test: In vitro antimicrobial activity against aerobic bacteria Streptococcus D 9960; assay type: functional
Streptococcus [4] = test: In vitro antimicrobial activity against aerobic bacteria Streptococcus D 2041; assay type: functional
Streptococcus [5] = test: In vitro antimicrobial activity against aerobic bacteria Streptococcus D 8043; assay type: functional
Staphylococcus aureus [6] = test: In vitro antimicrobial activity against aerobic bacteria Staphylococcus aureus V41; assay type: functional
Anaerococcus prevotii = test: In vitro antimicrobial activity against anaerobic bacteria peptococcus prevoti 1281; assay type: functional
[7] = system: Haemophilus parainfluenzae; test: In vitro antimicrobial activity against aerobic bacteria Haemophilus parainfluenzae 9796; assay type: functional
[8] = system: Staphylococcus epidermidis; test: In vitro antimicrobial activity against aerobic bacteria Streptococcus epi 222; assay type: functional
Mus musculus [9] = test: Peripheral plasma levels in mice after oral administration of 50 mg/kg dose for 0.25 hr; assay type: functional, organism-based; set-up: dose 50 mg/kg; in short: as §1
Streptococcus pneumoniae [10] = test: In vivo effective dose against experimental infections in mice Streptococcus pneumoniae park when administered orally; assay type: functional; conditions: po
Bacteroides fragilis [11] = test: In vitro antimicrobial activity against anaerobic bacteria bacteroides fragilis 1936B,; assay type: functional
Collinsella aerofaciens = test: In vitro antimicrobial activity against anaerobic bacteria aerofaciens 1235; assay type: functional
[12] = system: Peptoniphilus asaccharolyticus; test: In vitro antimicrobial activity against anaerobic bacteria peptococcus asaccharolyticus 1302; assay type: functional
Enterococcus faecium = test: In vitro antimicrobial activity against Streptococcus faecium X66; assay type: functional, streptococcus fae-cium
Staphylococcus aureus [13] = test: In vitro antimicrobial activity against Staphylococcus aureus X1; assay type: functional
[14] = system: Staphylococcus epidermidis; test: In vitro antimicrobial activity against Staphylococcus epidermidis EPI1; assay type: functional
Haemophilus influenzae [15] = test: In vitro antimicrobial activity against aerobic bacteria Haemophilus influenzae 465; assay type: functional
Streptococcus pneumoniae [16] = test: In vitro antimicrobial activity against aerobic bacteria Streptococcus pneumoniae B1-438; assay type: functional, streptococcus pneum
Clostridium perfringens = test: In vitro antimicrobial activity against anaerobic bacteria clostridium perfringens 81,; assay type: functional
Mus musculus [17] = test: Peripheral plasma levels in mice after oral administration of 50 mg/kg dose for 1 hr; assay type: functional, organism-based; set-up: dose 50 mg/kg; in short: as §1
Clostridium septicum = test: In vitro antimicrobial activity against anaerobic bacteria clostridium septicum 1128; assay type: functional
Eikenella corrodens = test: In vitro antimicrobial activity against anaerobic bacteria bacteroides corrodens 1874; assay type: functional
Fusobacterium = test: In vitro antimicrobial activity against anaerobic bacteria fusobacterium symbiosum 1470; assay type: functional
Haemophilus influenzae [18] = test: In vitro antimicrobial activity against aerobic bacteria Haemophilus influenzae MX366,; assay type: functional
Staphylococcus aureus [19] = test: In vitro antimicrobial activity against aerobic bacteria Staphylococcus aureus X400; assay type: functional
Mus musculus [20] = test: Peripheral plasma levels in mice after oral administration of 100 mg/kg dose for 2 hr; assay type: functional, organism-based; set-up: dose 100 mg/kg; in short: as §1
Staphylococcus aureus [21] = test: In vitro antimicrobial activity against aerobic bacteria Staphylococcus aureus 513E; assay type: functional
[22] = In vitro antimicrobial activity against anaerobic bacteria peptostreptococcus intermedius 1264; assay type: functional
Haemophilus influenzae [23] = test: In vitro antimicrobial activity against Haemophilus influenzae.; assay type: functional
Mus musculus [24] = test: Peripheral plasma levels in mice after oral administration of 100 mg/kg dose for 1 hr; assay type: functional, organism-based; set-up: dose 100 mg/kg; in short: as §1
Clostridioides difficile = test: In vitro antimicrobial activity against anaerobic bacteria Clostridium difficile 2994; assay type: functional
Bacteroides fragilis [25] = test: In vitro antimicrobial activity against anaerobic bacteria bacteroides fragilis 111; assay type: functional
Staphylococcus aureus [26] = test: In vitro antimicrobial activity against aerobic bacteria Staphylococcus aureus V140,; assay type: functional
Streptococcus [27] = test: In vitro antimicrobial activity against aerobic bacteria Streptococcus B 14; assay type: functional
Mus musculus [28] = test: Peripheral plasma levels in mice after oral administration of 50 mg/kg dose for 0.5 hr; assay type: functional, organism-based; set-up: dose 50 mg/kg; in short: as §1
Phocaeicola vulgatus = test: In vitro antimicrobial activity against anaerobic bacteria bacteroides vulgatus 1211; assay type: functional
Streptococcus pneumoniae [29] = test: In vivo effective dose against experimental infections in mice Streptococcus pneumoniae administered sc; assay type: functional
Mus musculus [30] = test: Peripheral plasma levels in mice after oral administration of 100 mg/kg dose for 0.25 hr; assay type: functional, organism-based; set-up: dose 100 mg/kg; in short: as §1
[31] = system: Prevotella melaninogenica; test: In vitro antimicrobial activity against anaerobic bacteria bacteroides melaninogenicus 2736; assay type: functional
Staphylococcus aureus [32] = test: In vitro antimicrobial activity against aerobic bacteria Staphylococcus aureus V135; assay type: functional
Bacteroides fragilis [33] = test: In vitro antimicrobial activity against anaerobic bacteria bacteroides fragilis 1877; assay type: functional
Mus musculus [34] = test: Peripheral plasma levels in mice after oral administration of 100 mg/kg dose for 4 hr; assay type: functional, organism-based; set-up: dose 100 mg/kg; in short: as §1
[35] = system: Bacteroides thetaiotaomicron; test: In vitro antimicrobial activity against anaerobic bacteria bacteroides thetaiotaomicron 1438; assay type: functional
[36] = system: Peptostreptococcus anaerobius; test: In vitro antimicrobial activity against anaerobic bacteria eubacterium peptostreptococcus anaerobius 1428,; assay type: functional
Streptococcus [37] = test: In vitro antimicrobial activity against aerobic bacteria Streptococcus B 5; assay type: functional
Mus musculus [38] = test: Peripheral plasma levels in mice after oral administration of 100 mg/kg dose for 0.5 hr; assay type: functional, organism-based; set-up: dose 100 mg/kg; in short: as §1
Cutibacterium acnes = test: In vitro antimicrobial activity against anaerobic bacteria propionibacterium acnes 79; assay type: functional
[39] = system: Prevotella melaninogenica; test: In vitro antimicrobial activity against anaerobic bacteria bacteroides melaninogenicus 1856,; assay type: functional
Mus musculus [40] = test: Peripheral plasma levels in mice after oral administration of 50 mg/kg dose for 2 hr; assay type: functional, organism-based; set-up: dose 50 mg/kg; in short: as §1
Haemophilus influenzae [41] = test: In vitro antimicrobial activity against aerobic bacteria Haemophilus influenzae 76; assay type: functional
[42] = system: Fusobacterium necrophorum; test: In vitro antimicrobial activity against anaerobic bacteria usobacterium necrophorum 6054A; assay type: functional
Chlamydia trachomatis = test: In vitro antimicrobial activity against chlamydia trachomatis.; assay type: functional

**Q.** Which Concentration (Mus musculus [1]) does the source give for `CC[C@H]1OC(=O)C[C@@H](O)[C@H](C)[C@@H](O[C@@H]2O[C@H](C)[C@@H](O)[C@H](N(C)C)[C@H]2O)[C@@H](CCOc2ccc(C(=O)c3ccccc3)cc2)C[C@@H](C)C(=O)/C=C/C(C)=C/[C@@H]1CO[C@@H]1O[C@H](C)[C@@H](O)[C@@H](OC)[C@H]1OC` here?
**A.** The Concentration was 0.8 µg/mL.

**Q.** What about the MIC [2] of the same compound?
**A.** Its MIC is greater than 128 µg/mL.

**Q.** And the MIC (Streptococcus [3])?
**A.** Its MIC is 0.5 µg/mL (≈ 0.524 µM).

**Q.** What about the MIC (Streptococcus [4]) of the same compound?
**A.** The MIC was 0.5 µg/mL (≈ 0.524 µM).

**Q.** And the MIC (Streptococcus [5])?
**A.** The MIC was 0.25 µg/mL (≈ 0.262 µM).

**Q.** What about the MIC (Staphylococcus aureus [6]) of the same compound?
**A.** Its MIC is 0.25 µg/mL (≈ 0.262 µM).

**Q.** And the MIC (Anaerococcus prevotii)?
**A.** Its MIC is 2 µg/mL (≈ 2.1 µM).

**Q.** And the MIC [7]?
**A.** The MIC was 32 µg/mL (≈ 33.5 µM).

**Q.** What about the MIC [8] of the same compound?
**A.** Its MIC is 0.12 µg/mL (≈ 0.126 µM).

**Q.** What about the Concentration (Mus musculus [9]) of the same compound?
**A.** Its Concentration is 0.1 µg/mL.

**Q.** What about the ED50 (Streptococcus pneumoniae [10]) of the same compound?
**A.** Its ED50 is greater than 50 mg/kg.

**Q.** And the MIC (Bacteroides fragilis [11])?
**A.** The MIC was 4 µg/mL (≈ 4.19 µM).

**Q.** What about the MIC (Collinsella aerofaciens) of the same compound?
**A.** Its MIC is less than 0.5 µg/mL.

**Q.** And the MIC [12]?
**A.** The MIC was less than 0.5 µg/mL.

**Q.** And the MIC (Enterococcus faecium)?
**A.** Its MIC is 0.25 µg/mL (≈ 0.262 µM).

**Q.** What about the MIC (Staphylococcus aureus [13]) of the same compound?
**A.** Its MIC is 0.25 µg/mL (≈ 0.262 µM).

**Q.** And the MIC [14]?
**A.** Its MIC is 0.25 µg/mL (≈ 0.262 µM).

**Q.** And the MIC (Haemophilus influenzae [15])?
**A.** Its MIC is 32 µg/mL (≈ 33.5 µM).

**Q.** What about the MIC (Streptococcus pneumoniae [16]) of the same compound?
**A.** Its MIC is 128 µg/mL (≈ 134 µM).

**Q.** What about the MIC (Clostridium perfringens) of the same compound?
**A.** The MIC was less than 0.5 µg/mL.

**Q.** What about the Concentration (Mus musculus [17]) of the same compound?
**A.** Its Concentration is 0.1 µg/mL.

**Q.** And the MIC (Clostridium septicum)?
**A.** The MIC was less than 0.5 µg/mL.

**Q.** And the MIC (Eikenella corrodens)?
**A.** Its MIC is 2 µg/mL (≈ 2.1 µM).

**Q.** And the MIC (Fusobacterium)?
**A.** Its MIC is 2 µg/mL (≈ 2.1 µM).

**Q.** And the MIC (Haemophilus influenzae [18])?
**A.** Its MIC is 16 µg/mL (≈ 16.8 µM).

**Q.** And the MIC (Staphylococcus aureus [19])?
**A.** Its MIC is 0.25 µg/mL (≈ 0.262 µM).

**Q.** What about the Concentration (Mus musculus [20]) of the same compound?
**A.** The Concentration was 2 µg/mL.

**Q.** What about the MIC (Staphylococcus aureus [21]) of the same compound?
**A.** Its MIC is 0.25 µg/mL (≈ 0.262 µM).

**Q.** What about the MIC [22] of the same compound?
**A.** Its MIC is less than 0.5 µg/mL.

**Q.** What about the MIC (Haemophilus influenzae [23]) of the same compound?
**A.** Its MIC is 16 µg/mL (≈ 16.8 µM).

**Q.** And the Concentration (Mus musculus [24])?
**A.** Its Concentration is 2.3 µg/mL.

**Q.** And the MIC (Clostridioides difficile)?
**A.** The MIC was less than 0.5 µg/mL.

**Q.** And the MIC (Bacteroides fragilis [25])?
**A.** The MIC was 2 µg/mL (≈ 2.1 µM).

**Q.** What about the MIC (Staphylococcus aureus [26]) of the same compound?
**A.** Its MIC is 0.5 µg/mL (≈ 0.524 µM).

**Q.** What about the MIC (Streptococcus [27]) of the same compound?
**A.** Its MIC is 1 µg/mL (≈ 1.05 µM).

**Q.** And the Concentration (Mus musculus [28])?
**A.** The Concentration was 0.4 µg/mL.

**Q.** And the MIC (Phocaeicola vulgatus)?
**A.** Its MIC is less than 0.5 µg/mL.

**Q.** And the ED50 (Streptococcus pneumoniae [29])?
**A.** Its ED50 is greater than 20 mg/kg.

**Q.** What about the Concentration (Mus musculus [30]) of the same compound?
**A.** The Concentration was 1.3 µg/mL.

**Q.** What about the MIC [31] of the same compound?
**A.** Its MIC is 2 µg/mL (≈ 2.1 µM).

**Q.** And the MIC (Staphylococcus aureus [32])?
**A.** Its MIC is 0.5 µg/mL (≈ 0.524 µM).

**Q.** What about the MIC (Bacteroides fragilis [33]) of the same compound?
**A.** The MIC was 2 µg/mL (≈ 2.1 µM).

**Q.** What about the Concentration (Mus musculus [34]) of the same compound?
**A.** Its Concentration is 1.2 µg/mL.

**Q.** And the MIC [35]?
**A.** Its MIC is 4 µg/mL (≈ 4.19 µM).

**Q.** What about the MIC [36] of the same compound?
**A.** Its MIC is less than 0.5 µg/mL.

**Q.** What about the MIC (Streptococcus [37]) of the same compound?
**A.** Its MIC is 1 µg/mL (≈ 1.05 µM).

**Q.** And the Concentration (Mus musculus [38])?
**A.** Its Concentration is 1.1 µg/mL.

**Q.** And the MIC (Cutibacterium acnes)?
**A.** Its MIC is less than 0.5 µg/mL.

**Q.** What about the MIC [39] of the same compound?
**A.** The MIC was less than 0.5 µg/mL.

**Q.** What about the Concentration (Mus musculus [40]) of the same compound?
**A.** The Concentration was 1.8 µg/mL.

**Q.** What about the MIC (Haemophilus influenzae [41]) of the same compound?
**A.** The MIC was 16 µg/mL (≈ 16.8 µM).

**Q.** What about the MIC [42] of the same compound?
**A.** The MIC was 4 µg/mL (≈ 4.19 µM).

**Q.** What about the MIC (Chlamydia trachomatis) of the same compound?
**A.** The MIC was greater than 2 µg/mL.
